Apaf1 inhib: inhibitors of human Apaf-1 apoptosome | O14727 | 330,000 compounds, 0.71% hits | reconstituted apoptosome caspase-3 activity, DEVD-Rh110 fluorescence | inhibition, % at 20 µM | AID 489030; active = inhibition of at least 40% at 20 µM;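 note: plate controls were DMSO wells for no effect and DEVD-CHO caspase inhibitor wells for full effect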
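System – cell-free apoptosome with Apaf-1, procaspase-3 and caspase-9 · Buffer or medium – pH 7.5 Hepes buffer with CHAPS, BSA, DTT · Also added – cytochrome c with DEVD-Rh110 · Times – 30 min compound preincubation, 50 min activation, room temperature · Technique – Rh110 fluorescence intensity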
beta cell repl: induces beta-cell replication in MIN6 cells. MIN6 cells proliferation, ATPlite luminescence, 48 h; cells starved in 0.2% serum; 100% = growth in 10% serum. proliferation, % at 10 µM. 330,000 compounds, 0.29% hits;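 active = compounds whose signal lies at least 3.5 SD above the mean of all wells on their plate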;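 note: 0% = DMSO-treated cells in low-serum medium and 100% = 10% serum control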
iPSC survival up: hiPSC single-cell survival enhancement; 360,000 compounds, 0.044% hits; survival enhancement, % at 20 µM; ATPlite luminescence; 100% = ROCK inhibitor wells, 0% = DMSO; AID 602274; in the data active = survival enhancement above about 18%;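 note: cells exposed to compounds for 16 hours before the ATP read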
Granule exo inh: blocks lytic granule exocytosis; TALL-104 LAMP-1 surface exposure, flow cytometry; cells stimulated with thapsigargin and PMA; inhibition, % at 10 µM; 360,000 compounds, 0.66% hits;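 active = inhibition above about 55%, limit read from the data; inconclusive = no clear call, values can overlap the other calls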
UBC13 inh: blocks human UBC13 polyubiquitin chain formation | P61088 | TR-FRET | inhibition, % at 20 µM | 330,000 compounds, 0.47% hits | AID 485273; in the data active = inhibition above about 45%, passing the limit was not always enough; inconclusive = no clear call, values can overlap the other calls
Target sequence (P61088 whole entry, looked up): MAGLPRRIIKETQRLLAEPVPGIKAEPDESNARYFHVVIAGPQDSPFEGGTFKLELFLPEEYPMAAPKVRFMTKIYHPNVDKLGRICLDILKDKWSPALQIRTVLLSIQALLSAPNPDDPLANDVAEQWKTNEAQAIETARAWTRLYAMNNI
MPTP block: permeability transition pore inhibition; isolated mouse mitochondria, Ca2+ swelling absorbance, 30 min; AID 602449; inhibition, % at 10 µM; 360,000 compounds, 1.4% hits;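 active = inhibition of 50% or more, scaled per plate between neutral and stimulator controls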;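 note: 0% = DMSO wells given calcium and 100% = 1 mM EGTA wells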
* marks the source's active call; other numbers are inactive results; i = inactive; ? = inconclusive; . = not tested or not shown. Shown are actives, neighbours in structure and some others; about 3% of the full set was active somewhere.

SMILES	Apaf1 inhib	beta cell repl	iPSC survival up	Granule exo inh	UBC13 inh	MPTP block
CCN1/C(=C/C=C/c2oc3ccc4ccccc4c3[n+]2CC)Oc2ccc3ccccc3c21	76.3*	-5.4	.	.	?	.
O=C(COC(=O)COc1ccc(Br)cc1)Nc1ccc2c(c1)OCCO2	-1.2	-1.2	0.0	2.2	6.2	0.9
C=CC(=O)Nc1ccc(Nc2nc(NC3CCC(N(C)C)CC3)nc3c2ncn3C(C)C)cc1 (configuration not stated)	45.9*	-5.6	-3.7	-4.1	14.3	-1.1
O=C(O)Cc1sc(-c2ccccc2)nc1-c1ccccc1	3.1	-1.4	-0.5	1.0	-6.7	-0.1
N#Cc1ccccc1Cn1cc(/C=C/[N+](=O)[O-])c2ccccc21	-4.8	0.0	-2.1	60.9*	7.4	-1.4
Cc1cc(CNC(=O)Cn2nc(C)c([N+](=O)[O-])c2C)c2ccccc2n1	1.0	-5.1	-0.1	57.6*	-13.5	3.6
CCOc1cc(/C=C(\C#N)C(=O)Nc2cccc(C(=O)O)c2)ccc1OCc1ccccc1Cl	18.2	-3.9	-0.3	80.9*	-21.9	-2.7
Oc1ccc(N=Cc2ccc(O)c(O)c2)cc1	75.0*	-5.5	-1.1	12.7	-29.8	6.3
COc1cc(OC)c(C(=O)C=Cc2ccc(OC)c(OC)c2)c(OC)c1	.	.	-2.1	72.7*	.	-0.6
CCc1ccc(/C=C2\SC(=S)N(CCCC(=O)N3CCN(C)CC3)C2=O)cc1	.	.	-2.8	72.0*	.	2.0
CN(C)c1ccc(C(C(=O)NC2CCCC2)N(C(=O)c2csnn2)C2CC2)cc1 (configuration not stated)	0.5	3.6	-0.8	?	2.3	1.0
COc1ccc2c(c1)c(C(C)=O)c(C)n2-c1ccc(C(C)=O)cc1	16.0	-1.5	-0.6	-12.2	6.4	1.0
Cc1ccsc1C=Nc1ccc(O)cc1	93.7*	-3.8	1.0	2.3	-17.9	0.2
COc1ccc(N2CCN(C(=O)COC(=O)COc3ccc(C#N)cc3)CC2)cc1	-1.4	1.4	-0.2	-2.3	-4.0	-3.1
CC(=O)c1ccc(OCCNS(=O)(=O)c2ccc(-n3cnnn3)cc2)cc1	1.1	4.9	-0.2	-2.0	5.0	-1.6
CC(=O)c1ccc2noc(-c3ccccc3)c2c1	-3.1	-4.4	0.0	1.9	-5.6	-0.8
O=C(NCCCN1CCCC1=O)Nc1cc(Cl)ccc1Cl	2.6	6.1	0.0	?	2.7	-0.5
COc1cc(/C=C/C(=O)CC(=O)/C=C/c2ccc(O)c(OC)c2)ccc1O	-12.5	-7.6	-4.3	83.8*	-81.4	7.2
CCOc1ccc(/C=C2\SC(=S)N(CCCC(=O)NCCCN3CCOCC3)C2=O)cc1	42.3*	-3.7	0.0	24.5	-6.6	-0.5
COc1ccc(CNC(=O)C(c2ccc(C)o2)N(C(=O)c2snc(C(N)=O)c2N)c2ccccc2OC)cc1 (configuration not stated)	21.9	-1.5	0.2	72.6*	8.7	1.7
CCn1nc(C)c(Br)c1C(=O)Sc1ccccc1Cl	0.2	-4.1	-0.5	69.3*	1.3	3.0
CC(OC(=O)c1cc(=O)c2cc(Cl)ccc2o1)C(=O)N1CCCC1 (configuration not stated)	1.1	-0.7	-0.5	4.9	2.0	-2.2
CCCCn1cc([N+](=O)[O-])nc1C	-1.1	2.5	-0.2	-0.3	-4.7	1.2
COc1ccc(/C=C2/SC(=S)N(CCCC(=O)Nc3cccc(O)c3)C2=O)cc1	21.0	0.0	-0.5	96.9*	-10.6	-0.8
COC(=O)[C@@H](NCc1cccc(CN[C@H](C(=O)OC)c2ccccc2)c1)c1ccccc1	15.2	-3.0	-3.7	65.5*	-2.7	0.4
SMILES	Apaf1 inhib	beta cell repl	iPSC survival up	Granule exo inh	UBC13 inh	MPTP block
O=C(NCc1cccc(Cl)c1)C1CCC(=O)N(CCCN2CCCC2=O)C1 (configuration not stated)	2.0	-2.0	-0.4	5.4	1.2	0.1
Cc1cccn2c(=O)c(/C=C(\C#N)C(=O)NC3CCS(=O)(=O)C3)c(Oc3ccccc3Cl)nc12 (configuration not stated)	9.5	0.0	-0.1	-2.1	-1.3	-3.0
Cc1ccc(S(=O)(=O)NCCC(=O)NCC(c2cccs2)N2CCOCC2)cc1 (configuration not stated)	9.4	5.8	0.0	3.2	-3.8	0.5
Cc1ccccc1Oc1nc2c(C)cccn2c(=O)c1/C=C(\C#N)C(=O)NC1CCS(=O)(=O)C1 (configuration not stated)	-12.5	-1.0	-0.3	82.1*	15.6	0.5
COC(=O)c1cc(Cl)c(NC(=O)/C=C/c2ccc(Cl)cc2)cc1OC	4.6	-1.1	1.0	-1.1	6.9	3.1
Cc1ccccc1NC(=O)C1CCCN1S(=O)(=O)c1ccccc1C(F)(F)F (configuration not stated)	2.5	-5.1	-0.4	5.1	-0.5	0.3
O=c1[nH]c(Nc2ccccc2)cc2cc(Br)ccc12	97.9*	-5.0	-0.3	-2.2	-68.2	14.1
CC(C)(C)C(=O)NC1=NN(c2c(Cl)cc(Cl)cc2Cl)C(=O)C1	67.6*	3.0	0.7	2.6	-16.4	-1.2
CCCc1nc2c(ccc3ccccc32)cc1CC	5.5	-5.4	0.2	-9.7	6.5	-0.3
CCN(Cc1nc(-c2ccc(OC)cc2)no1)C(=O)c1ccoc1C	-7.8	-1.5	0.8	-3.2	-0.4	0.3
CCSc1ncc(Cl)c(C(=O)Nc2ccc(S(=O)(=O)Nc3ncccn3)cc2)n1	-75.9	-2.0	-0.5	-8.1	3.3	0.0
CNc1ccc(-c2cc(OC)ccc2OC)cn1	.	.	8.6	5.9	.	-1.5
c1cc2cc(CNc3nc(NCC4CC4)nc4ccsc34)ccc2o1	.	.	-2.1	17.3	.	48.6
CC(=O)c1cccc(NC(=O)CSc2ncc(C(=O)Nc3ccccc3)c(=O)n2C)c1	7.3	-7.2	0.8	-1.0	72.6*	-1.1
Cc1ccc(SCc2c(C(=O)N/N=C/c3ccc4c(c3)OCO4)nnn2-c2nonc2N)cc1	6.6	-2.2	-0.3	79.1*	-4.3	-1.7
Cn1c(Cl)c(/C=N/OC(=O)c2ccc(Cl)cc2)c2ccccc21	3.4	-0.6	22.2*	0.0	-6.2	-3.5
CCO[C@@H]1OC(C(=O)NCc2ccccc2)=C[C@H](c2ccccc2)[C@H]1CCCO	8.7	-4.9	13.0	-12.2	10.0	-0.5
Cc1cccc(N(C(=O)c2snc(C(N)=O)c2N)C(C(=O)NCC2CCCO2)c2ccc(N(C)C)cc2)c1C (configuration not stated)	24.1	-1.6	-0.5	66.0*	8.6	1.0
CN(C)c1ccc(C(C(=O)NCC2CCCO2)N(Cc2ccccc2)C(=O)c2snc(C(N)=O)c2N)cc1 (configuration not stated)	5.2	8.8*	-0.2	0.4	10.3	-3.2
CCOc1cc(CNc2ccc(O)cc2)ccc1OCc1ccc(Cl)cc1Cl	93.5*	-5.4	0.0	0.2	-2.0	-1.0
Nc1nc2c(s1)CCc1ccccc1-2	9.5	-6.6	0.2	9.6	-6.1	0.3
C[C@H](CO)N1C[C@H](C)[C@@H](CN(C)S(C)(=O)=O)Oc2ccc(NC(=O)Nc3ccccc3)cc2C1=O	-5.5	-3.3	1.4	2.6	-2.2	-1.3

Assay outcomes as filed in PubChem.
